Where “and” joins values, the source holds several entries; their conditions need not be identical. Equal entries are not always repeated.
Legend:
[1] = biological target: T1, GABA-A receptor; anion channel (Bos taurus) (UniProt P10063+P08220+P20237+P08219+P10064+P22300); assay: Inhibition of [3H]- flumazenil binding to benzodiazepine receptor in bovine brain membranes at a dose of 10 uM; format: cell membranes
Outline: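 Bovine brain membranes were freeze-thawed, washed by suspension and centrifugation in 50 mM tris-citrate pH 7.4, then used for competition binding against [3H]flumazenil. Specific binding inhibition was first measured at a fixed 10 µM. […] Protein was measured by the Lowry method.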

[2] = biological target: GABA A receptor alpha-3/beta-2/gamma-2 (Rattus norvegicus, UniProt P18508+P20236+P63138); assay: (§1) Inhibition of [3H]flumazenil binding to rat alpha-3-beta-2-gamma-2 GABA-A receptor subunits expressed in HEK293 cells; format: cell-based
Chain of GABA A receptor alpha-3/beta-2/gamma-2 (P18508 whole entry): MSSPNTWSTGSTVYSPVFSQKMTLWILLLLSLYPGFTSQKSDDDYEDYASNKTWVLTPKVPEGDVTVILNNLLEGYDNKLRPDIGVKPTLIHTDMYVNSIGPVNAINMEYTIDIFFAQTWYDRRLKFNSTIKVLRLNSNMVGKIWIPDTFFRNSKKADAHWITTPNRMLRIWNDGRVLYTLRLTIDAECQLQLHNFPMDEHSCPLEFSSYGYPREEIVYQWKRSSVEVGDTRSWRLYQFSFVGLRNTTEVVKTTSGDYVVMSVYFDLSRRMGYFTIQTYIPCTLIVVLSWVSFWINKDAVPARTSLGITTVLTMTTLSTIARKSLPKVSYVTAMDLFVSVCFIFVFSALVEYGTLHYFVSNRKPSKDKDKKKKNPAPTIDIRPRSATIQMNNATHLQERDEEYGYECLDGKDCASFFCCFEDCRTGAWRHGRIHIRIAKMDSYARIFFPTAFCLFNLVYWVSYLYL
Chain of GABA A receptor alpha-3/beta-2/gamma-2 (P20236 whole entry): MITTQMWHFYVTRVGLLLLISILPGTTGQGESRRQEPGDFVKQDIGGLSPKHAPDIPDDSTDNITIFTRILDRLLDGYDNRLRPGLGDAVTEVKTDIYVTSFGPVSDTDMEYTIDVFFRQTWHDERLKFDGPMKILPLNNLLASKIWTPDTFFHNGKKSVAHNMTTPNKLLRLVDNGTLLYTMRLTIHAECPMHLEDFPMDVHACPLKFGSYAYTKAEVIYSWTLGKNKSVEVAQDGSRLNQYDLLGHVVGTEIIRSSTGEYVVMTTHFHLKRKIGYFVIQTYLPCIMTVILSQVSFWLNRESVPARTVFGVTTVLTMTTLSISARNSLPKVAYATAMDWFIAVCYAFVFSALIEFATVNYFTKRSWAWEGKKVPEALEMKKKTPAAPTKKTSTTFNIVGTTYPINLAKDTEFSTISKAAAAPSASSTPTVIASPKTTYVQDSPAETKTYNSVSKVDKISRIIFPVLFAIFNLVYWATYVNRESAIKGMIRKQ
Chain of GABA A receptor alpha-3/beta-2/gamma-2 (P63138 whole entry): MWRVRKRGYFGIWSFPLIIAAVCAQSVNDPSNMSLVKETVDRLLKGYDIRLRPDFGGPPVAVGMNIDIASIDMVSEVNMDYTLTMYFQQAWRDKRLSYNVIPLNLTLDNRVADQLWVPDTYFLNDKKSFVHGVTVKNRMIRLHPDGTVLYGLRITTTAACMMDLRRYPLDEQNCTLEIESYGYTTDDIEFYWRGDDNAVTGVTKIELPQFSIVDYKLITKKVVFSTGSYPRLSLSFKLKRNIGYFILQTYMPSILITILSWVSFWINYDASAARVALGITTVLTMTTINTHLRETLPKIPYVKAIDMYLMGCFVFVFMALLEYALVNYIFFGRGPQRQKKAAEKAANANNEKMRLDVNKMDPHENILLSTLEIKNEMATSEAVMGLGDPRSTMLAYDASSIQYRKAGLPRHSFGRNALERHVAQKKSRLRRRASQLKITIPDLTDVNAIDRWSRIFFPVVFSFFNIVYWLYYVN
Outline: (§2)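 Membranes came from HEK293 clonal lines expressing rat GABAA subtypes, grown in MEM/EBSS with 10% FCS, 2 mM glutamine and penicillin/streptomycin at 37 °C in 5% CO2. Membranes were homogenized and centrifuged (48 000 × g, 30 min, 4 °C) in 10 mM K-phosphate pH 7.4 and resuspended with 100 mM KCl. […] Nonspecific binding was defined with 10^-5 M diazepam. Results are the mean of three determinations.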

[3] = biological target: GABA-A receptor; anion channel; assay: Inhibition of [3H]- flumazenil binding to benzodiazepine receptor in bovine brain membranes; format: cell membranes
Outline: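 Bovine brain membranes were freeze-thawed, washed by suspension and centrifugation in 50 mM tris-citrate pH 7.4, then used for competition binding against [3H]flumazenil. Specific binding inhibition was first measured at a fixed 10 µM. Protein was measured by the Lowry method.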

[4] = biological target: GABA-A receptor; alpha-1/beta-2/gamma-2 (Rattus norvegicus, UniProt P18508+P62813+P63138); assay: Inhibition of [3H]flumazenil binding to rat alpha-1-beta-2-gamma-2 GABA-A receptor subunits expressed in HEK293 cells; format: cell-based; outline: as §2
Chain of GABA-A receptor; alpha-1/beta-2/gamma-2 (P18508 whole entry): as the sequence (P18508 whole entry) above
Chain of GABA-A receptor; alpha-1/beta-2/gamma-2 (P62813 whole entry): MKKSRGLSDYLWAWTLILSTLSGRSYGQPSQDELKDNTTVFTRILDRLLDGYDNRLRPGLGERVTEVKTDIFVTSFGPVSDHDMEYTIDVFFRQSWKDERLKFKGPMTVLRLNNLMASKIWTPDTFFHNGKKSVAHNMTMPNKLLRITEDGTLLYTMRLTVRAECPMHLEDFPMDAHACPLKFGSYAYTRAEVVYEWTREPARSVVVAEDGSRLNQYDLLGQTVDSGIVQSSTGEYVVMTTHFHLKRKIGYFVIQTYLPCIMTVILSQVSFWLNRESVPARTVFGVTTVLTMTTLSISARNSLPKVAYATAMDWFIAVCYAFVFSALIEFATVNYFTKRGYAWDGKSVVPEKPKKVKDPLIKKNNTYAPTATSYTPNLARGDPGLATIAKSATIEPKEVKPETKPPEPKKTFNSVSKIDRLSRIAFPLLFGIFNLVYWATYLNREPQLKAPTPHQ
Chain of GABA-A receptor; alpha-1/beta-2/gamma-2 (P63138 whole entry): as the sequence (P63138 whole entry) above

[5] = biological target: GABA A receptor alpha-5/beta-3/gamma-2 (Rattus norvegicus, UniProt P18508+P19969+P63079); assay: Inhibition of [3H]flumazenil binding to rat alpha-5-beta-3-gamma-2 GABA-A receptor subunits expressed in HEK293 cells; format: cell-based; outline: as §2
Chain of GABA A receptor alpha-5/beta-3/gamma-2 (P18508 whole entry): as the sequence (P18508 whole entry) above
Chain of GABA A receptor alpha-5/beta-3/gamma-2 (P19969 whole entry): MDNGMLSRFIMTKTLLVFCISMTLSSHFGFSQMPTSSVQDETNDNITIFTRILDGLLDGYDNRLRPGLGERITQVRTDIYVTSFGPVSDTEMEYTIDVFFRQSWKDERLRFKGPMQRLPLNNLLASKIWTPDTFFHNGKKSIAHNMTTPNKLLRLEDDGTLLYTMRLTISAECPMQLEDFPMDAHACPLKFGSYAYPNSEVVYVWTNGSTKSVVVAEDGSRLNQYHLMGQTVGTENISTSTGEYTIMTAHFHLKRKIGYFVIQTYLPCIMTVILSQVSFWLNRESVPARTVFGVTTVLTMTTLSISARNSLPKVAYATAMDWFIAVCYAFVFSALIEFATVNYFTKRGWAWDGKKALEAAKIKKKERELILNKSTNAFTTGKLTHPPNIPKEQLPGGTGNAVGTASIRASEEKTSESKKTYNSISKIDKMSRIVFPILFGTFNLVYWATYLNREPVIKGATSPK
Chain of GABA A receptor alpha-5/beta-3/gamma-2 (P63079 whole entry): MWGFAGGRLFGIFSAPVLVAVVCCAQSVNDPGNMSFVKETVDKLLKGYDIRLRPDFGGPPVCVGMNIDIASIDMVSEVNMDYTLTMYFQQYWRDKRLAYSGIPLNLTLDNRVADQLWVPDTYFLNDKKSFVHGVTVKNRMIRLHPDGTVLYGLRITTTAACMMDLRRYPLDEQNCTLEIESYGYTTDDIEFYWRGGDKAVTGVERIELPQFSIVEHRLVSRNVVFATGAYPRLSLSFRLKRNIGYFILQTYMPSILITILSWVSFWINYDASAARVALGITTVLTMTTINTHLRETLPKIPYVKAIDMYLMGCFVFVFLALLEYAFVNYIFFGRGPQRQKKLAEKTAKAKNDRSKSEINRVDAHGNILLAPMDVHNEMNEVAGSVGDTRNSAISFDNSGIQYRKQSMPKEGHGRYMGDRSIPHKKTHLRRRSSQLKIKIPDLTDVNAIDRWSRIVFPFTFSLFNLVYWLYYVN

[6] = Ratio of Ki with out GABA and with GABA
[7] = biological target: GABA A receptor alpha-3/beta-2/gamma-2 (Rattus norvegicus) (UniProt P18508+P20236+P63138); assay: as §1; format: cell-based; outline: as §2
[8] = biological target: T2, GABA A receptor alpha-5/beta-3/gamma-2 (Rattus norvegicus) (UniProt P18508+P19969+P63079); assay: Inhibition of [3H]flumazenil binding to rat alpha-5-beta-3-gamma-2 GABA-A receptor subunits expressed in HEK293 cells at 10 uM; format: cell-based; outline: as §2
[9] = biological target: T1, GABA-A receptor; anion channel (Bos taurus); assay: Relative bindign to GABA-A receptor in the presence and absence of GABA (GABA shift), Ki(-GABA)/Ki(+GABA); format: protein-complex assay
Outline: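 [3H]flumazenil displacement Ki was measured both with and without GABA, using exhaustively washed bovine brain membranes or HEK293 membranes expressing rat α1β2γ2, α3β2γ2 or α5β3γ2. GABA ratio = Ki(without GABA)/Ki(with GABA).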

[10] = biological target: T2, GABA A receptor alpha-5/beta-3/gamma-2 (Rattus norvegicus); conditions: HEK293, 10 uM

Compound | inhibition [1] [%] | Ki [3] [nM] | also measured
O=C(NC(CO)c1ccccc1)C(=O)c1c[nH]c2ccc([N+](=O)[O-])cc12 (racemic) | < 80 | – | –
O=C(NCc1ccc([N+](=O)[O-])cc1)C(=O)c1c[nH]c2ccccc12 | – | 21 | Ki [2]: 1600 nM; Ki [4]: 16 nM; Ki [5]: 58 nM; Ratio [6]: 0.9 and 0.91 and 0.73
O=C(NC1Cc2ccccc2C1)C(=O)c1c[nH]c2ccccc12 | < 80 | – | –
C[C@H](NC(=O)C(=O)c1c[nH]c2ccc([N+](=O)[O-])cc12)c1ccc([N+](=O)[O-])cc1 | < 80 | – | –
COc1ccc(C(C)NC(=O)C(=O)c2c[nH]c3ccc([N+](=O)[O-])cc23)cc1OC (racemic) | – | 55 | –
C[C@@H](NC(=O)C(=O)c1c[nH]c2ccc([N+](=O)[O-])cc12)c1ccccc1 | – | 17 | Ki [2]: 283 nM; Ki [4]: 14 nM; Ki [5]: 239 nM
CCOC(=O)[C@@H](C)NC(=O)C(=O)c1c[nH]c2ccc([N+](=O)[O-])cc12 | – | 45 | –
COc1ccc(C(C)NC(=O)C(=O)c2c[nH]c3ccccc23)cc1 (racemic) | – | 1170 | –
C[C@@H](NC(=O)C(=O)c1c[nH]c2ccc(Cl)cc12)c1ccccc1 | < 80 | – | –
O=C(NC1Cc2ccccc2C1)C(=O)c1c[nH]c2ccc(Cl)cc12 | < 80 | – | –
C[C@@H](NC(=O)C(=O)c1c[nH]c2ccccc12)c1ccccc1 | – | 1310 | Ki [4]: 1150 nM; inhibition [7]: 5%; Ki [5]: 5500 nM
COc1ccc(CNC(=O)C(=O)c2c[nH]c3ccc(OC)cc23)cc1 | – | 494 | –
C[C@H](NC(=O)C(=O)c1c[nH]c2ccccc12)c1ccc([N+](=O)[O-])cc1 | < 80 | – | –
COc1ccc(NNC(=O)C(=O)c2c[nH]c3ccc([N+](=O)[O-])cc23)cc1 | < 80 | – | –
O=C(N[C@@H]1CCc2ccccc21)C(=O)c1c[nH]c2ccc(Cl)cc12 | – | 80 | –
Cc1ccc([C@@H](C)NC(=O)C(=O)c2c[nH]c3ccc(Cl)cc23)cc1 | – | 105 | –
Cc1ccc([C@@H](C)NC(=O)C(=O)c2c[nH]c3ccccc23)cc1 | – | 1150 | –
O=C(NNc1ccc([N+](=O)[O-])cc1)C(=O)c1c[nH]c2ccc([N+](=O)[O-])cc12 | < 80 | – | –
O=C(N[C@H]1CCc2ccccc21)C(=O)c1c[nH]c2ccc(Cl)cc12 | < 80 | – | –
CCOC(=O)[C@H](C)NC(=O)C(=O)c1c[nH]c2ccc([N+](=O)[O-])cc12 | – | 1950 | –
COc1ccc(CNC(=O)C(=O)c2c[nH]c3ccc([N+](=O)[O-])cc23)cc1 | – | – | Ki [2]: 137 nM; Ki [4]: 42 nM; Ki [5]: 126 nM; Ratio [6]: 1.11 and 0.96 and 0.9

Compound | inhibition [1] [%] | Ki [3] [nM] | also measured
C[C@@H](NC(=O)C(=O)c1c[nH]c2ccc([N+](=O)[O-])cc12)c1ccc([N+](=O)[O-])cc1 | – | 78 | –
COc1ccc2[nH]cc(C(=O)C(=O)NNc3ccc([N+](=O)[O-])cc3)c2c1 | < 80 | – | –
COc1ccc(C(C)NC(=O)C(=O)c2c[nH]c3ccc([N+](=O)[O-])cc23)cc1 (racemic) | – | 113 | –
COc1ccc(C(C)NC(=O)C(=O)c2c[nH]c3ccccc23)cc1OC (racemic) | – | 850 | –
COc1ccc(NNC(=O)C(=O)c2c[nH]c3ccc(OC)cc23)cc1 | < 80 | – | –
Cc1ccc([C@H](C)NC(=O)C(=O)c2c[nH]c3ccc([N+](=O)[O-])cc23)cc1 | < 80 | – | –
O=C(N[C@H]1CCc2ccccc21)C(=O)c1c[nH]c2ccccc12 | < 80 | – | –
O=C(NCc1ccc(Cl)cc1)C(=O)c1c[nH]c2ccc([N+](=O)[O-])cc12 | < 80 | – | –
O=C(C(=O)N1Cc2ccccc2C1)c1c[nH]c2ccccc12 | – | 123 | Ki [2]: 3200 nM; Ki [4]: 224 nM; Ratio [6]: 1.06 and 1.1; inhibition [8]: 43%
O=C(N[C@H]1CCc2ccccc21)C(=O)c1c[nH]c2ccc([N+](=O)[O-])cc12 | < 80 | – | –
COc1ccc2[nH]cc(C(=O)C(=O)NCc3ccc(Cl)cc3)c2c1 | < 80 | – | –
CCOC(=O)CNC(=O)C(=O)c1c[nH]c2ccc([N+](=O)[O-])cc12 | – | 2700 | –
O=C(NNc1ccc([N+](=O)[O-])cc1)C(=O)c1c[nH]c2ccc(Cl)cc12 | < 80 | – | –
C[C@@H](NC(=O)C(=O)c1c[nH]c2ccccc12)c1ccc([N+](=O)[O-])cc1 | < 80 | – | –
O=C(C(=O)N1Cc2ccccc2C1)c1c[nH]c2ccc([N+](=O)[O-])cc12 | < 80 | – | –
O=C(NCc1ccc(Cl)cc1)C(=O)c1c[nH]c2ccc(Cl)cc12 | < 80 | – | –
C[C@H](NC(=O)C(=O)c1c[nH]c2ccc([N+](=O)[O-])cc12)c1ccccc1 | < 80 | – | –
Cc1ccc([C@H](C)NC(=O)C(=O)c2c[nH]c3ccccc23)cc1 | < 80 | – | –
C[C@H](NC(=O)C(=O)c1c[nH]c2ccc(Cl)cc12)c1ccccc1 | – | 100 | –
N#CC(NC(=O)C(=O)c1c[nH]c2ccc([N+](=O)[O-])cc12)c1ccccc1 (racemic) | – | 241 | –
O=C(NCc1ccc([N+](=O)[O-])cc1)C(=O)c1c[nH]c2ccc([N+](=O)[O-])cc12 | – | 620 | –

Compound | inhibition [1] [%] | Ki [3] [nM] | also measured
COc1ccc(C(C)NC(=O)C(=O)c2c[nH]c3ccc(Cl)cc23)cc1OC (racemic) | – | 153 | –
O=C(C(=O)N1Cc2ccccc2C1)c1c[nH]c2ccc(Cl)cc12 | < 80 | – | –
O=C(N[C@@H]1CCc2ccccc21)C(=O)c1c[nH]c2ccc([N+](=O)[O-])cc12 | – | 28 | Ki [2]: 1960 nM; Ki [4]: 9 nM; Ki [5]: 95 nM; Ratio [9]: 1.13; Ratio [6]: 1.12 and 0.98
O=C(NNc1ccc([N+](=O)[O-])cc1)C(=O)c1c[nH]c2ccccc12 | – | – | Ki [2]: 40 nM; Ki [4]: 25 nM; Ki [5]: 43 nM; Ratio [6]: 0.96 and 0.98 and 0.8
C[C@H](NC(=O)C(=O)c1c[nH]c2ccccc12)c1ccccc1 | < 80 | – | –
C[C@H](NC(=O)C(=O)c1c[nH]c2ccc(Cl)cc12)c1ccc([N+](=O)[O-])cc1 | < 80 | – | –
O=C(N[C@@H]1CCc2ccccc21)C(=O)c1c[nH]c2ccccc12 | – | 675 | Ki [4]: 225 nM; inhibition [7]: 28%; Ki [5]: 2160 nM
CCOC(=O)C(NC(=O)C(=O)c1c[nH]c2ccccc12)c1ccccc1 (racemic) | < 80 | – | –
Cc1ccc(-c2nc3ccc(C)cn3c2CC(=O)N(C)C)cc1 | – | – | inhibition [10]: 35%
COc1ccc(C(C)NC(=O)C(=O)c2c[nH]c3ccc(Cl)cc23)cc1 (racemic) | – | 103 | –
O=C(NC1Cc2ccccc2C1)C(=O)c1c[nH]c2ccc([N+](=O)[O-])cc12 | < 80 | – | –
COc1ccc(NNC(=O)C(=O)c2c[nH]c3ccc(Cl)cc23)cc1 | < 80 | – | –
CCOC(=O)C(NC(=O)C(=O)c1c[nH]c2ccc([N+](=O)[O-])cc12)c1ccccc1 (racemic) | < 80 | – | –
Cc1ccc([C@@H](C)NC(=O)C(=O)c2c[nH]c3ccc([N+](=O)[O-])cc23)cc1 | – | 34 | –
O=C(NCc1ccc([N+](=O)[O-])cc1)C(=O)c1c[nH]c2ccc(Cl)cc12 | – | 1370 | –
C[C@@H](NC(=O)C(=O)c1c[nH]c2ccc(Cl)cc12)c1ccc([N+](=O)[O-])cc1 | – | 695 | –
N#CC(NC(=O)C(=O)c1c[nH]c2ccccc12)c1ccccc1 (racemic) | < 80 | – | –
Cc1ccc([C@H](C)NC(=O)C(=O)c2c[nH]c3ccc(Cl)cc23)cc1 | < 80 | – | –
O=C(NC(CO)c1ccccc1)C(=O)c1c[nH]c2ccccc12 (racemic) | < 80 | – | –

From ChEMBL document CHEMBL1134525, “Novel N-(arylalkyl)indol-3-ylglyoxylylamides targeted as ligands of the benzodiazepine receptor: synthesis, biological evaluation, and molecular modeling analysis of the structure-activity relationships” (J Med Chem, 2001)
